An excerpt weighted towards active compounds, which were near 11% of everything screened.
S1P3 agonist = S1P3 (human) receptor agonism | S1P3 NFAT-BLA reporter cells, FRET ratio; relative to 1 µM S1P, basal subtracted | activation, % at 4.5 µM | actives 0.1% (n = 60,000);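 active = activation above the screen-wide mean plus 3 SD, cut at about 4.5% in these data, passing the limit was not always enough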
Target sequence (Q99500 whole entry, looked up): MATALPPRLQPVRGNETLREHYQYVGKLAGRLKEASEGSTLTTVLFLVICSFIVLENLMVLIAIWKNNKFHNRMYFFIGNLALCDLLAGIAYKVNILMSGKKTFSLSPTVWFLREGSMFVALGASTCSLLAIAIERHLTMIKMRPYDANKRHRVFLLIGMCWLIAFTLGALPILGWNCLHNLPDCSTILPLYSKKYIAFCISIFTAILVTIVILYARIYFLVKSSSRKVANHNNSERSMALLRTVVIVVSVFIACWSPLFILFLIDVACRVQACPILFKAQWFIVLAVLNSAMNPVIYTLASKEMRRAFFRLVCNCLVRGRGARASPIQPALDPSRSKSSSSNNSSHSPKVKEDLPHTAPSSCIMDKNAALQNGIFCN
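Benchmarks: high control 1 µM S1P / System: stable CHO line with human S1P3, Gα16, NFAT-BLA reporter / Dosing: single compound concentration, 4.5 µM final / Timing: 4 h compound at 37 °C, 2 h substrate at RT / Measured by: FRET β-lactamase substrate fluorescence, excitation 405 nm, 460/535 nm emission ratio, background-subtracted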
M1 agonist = M1 muscarinic receptor agonism; actives 3% (n = 64,000); CHO-M1 cells, Fluo-4 calcium fluorescence, agonist mode; active compounds read high; B-score at 10 µM;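 active = fluorescence rise, raw or as B-score row- and column-corrected plate score, outside the 99.7% band of its plate's samples, either direction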
S1P1 ag-PAM = activates or potentiates agonism at human S1P1 receptor. S1P1 CRE-bla cells, forskolin, beta-lactamase FRET, potentiator mode; S1P1 agonist co-added at EC20, 2 nM; 100% = saturating reference agonist, 0% = basal. actives 0.57% (n = 56,000). activation, % at 9.5 µM. P21453. AID 449;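 active = activation above a cutoff set at the mean activation of all tested compounds plus 3 SD, cut at about 54% in these data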;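 also: forskolin at 4 µM as EC80 and the EC20 agonist is SEW2871; 100% = SEW2871 at its EC100 plus forskolin at EC80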
M1 antagonist = blocks the rat M1 muscarinic receptor response to acetylcholine | AID 628 | actives 3.4% (n = 64,000) | CHO-M1 cells, Fluo-4 calcium, ACh EC80 antagonist mode; active compounds read low | B-score at 10 µM;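 active = calcium fluorescence response, raw or row-and-column corrected B-score, differing from the plate sample mean either way at a set confidence level, mostly lower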
D1 allo mod = D1 dopamine receptor (human) allosteric modulation; P21728; actives 5.9% (n = 58,000); B-score at 10 µM; AID 641; HEK293 D1, CRE-luciferase, dopamine EC30 potentiation; actives deviate in either direction;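 active = luminescence count or its row- and column-corrected plate score outside the 99.7% band of the plate's sample wells, on either side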
TNAP act DEA = human TNAP activation, intermediate phosphate acceptor | activation factor at 20 µM | 64,000 tested, under 10 active | purified TNAP, CDP-star luminescence, 100 mM DEA, 30 min; active compounds read high; scale: 0 levamisole-inhibited, 1 vehicle-only enzyme | P05186 | AID 813;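 active = activation factor of at least 2 at 20 µM, relative to controls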
M1 antag conf = confirmation of rat M1 muscarinic receptor antagonists; AID 677; CHO-M1 cells, Fluo-4 calcium, ACh EC80 antagonism; active compounds read low; actives 43% (n = 1,700); calcium response (max-min fluorescence) at 10 µM; shares compounds with M1 antagonist;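 active = calcium response below the same-plate mean of wells given acetylcholine alone at its 80%-effect dose, minus 3 SD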;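 also: raw fluorescence intensity difference in arbitrary instrument units and not normalized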
mGluR4 antag = acts on human mGluR4 in M1 antagonist selectivity test; shares compounds with M1 antagonist; CHO-mGluR4 calcium flux, Fluo-4 fluorescence, glutamate EC80; active compounds read low; fluorescence response (max-min) at 10 µM; actives 0.9% (n = 1,700);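 active = fluorescence response below the plate's average for near-maximal glutamate wells, less 3 SD of those wells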;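 also: raw unnormalized fluorescence span taken in the window right after glutamate addition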
An asterisk follows results filed as active; . = no result given.

SMILES	S1P3 agonist	M1 agonist	S1P1 ag-PAM	M1 antagonist	D1 allo mod	TNAP act DEA	M1 antag conf	mGluR4 antag
COc1ccc(C(C(=O)OCCN(C)C)c2ccccc2)cc1 (stereo not given)	0.5	0.491	-1.4	-5.85*	0.00677	0.9	232*	259
CCC(C)NS(=O)(=O)c1cccs1 (stereo not given)	-0.4	0.886	.	-3.41*	0.902	0.9	644	261
CCc1ccc(OCc2nnc(SCCN3CCOCC3)n2CC)cc1	-1.0	-0.0806	-31.5	-3.22*	-0.264	0.9	313*	240
CCOC(=O)C1C(=O)CC(C)(O)C(C(=O)OCC)C1c1ccco1 (stereo not given)	-1.3	-0.924	-17.6	-0.902	0.972	0.9	.	.
c1ccc(CN2CCN(CCN3CCn4c3nc3ccccc34)CC2)cc1	-1.1	0.133	-14.7	-2.05*	0.0339	0.9	566*	252
Clc1ccc(OCc2nnc(SCCN3CCCCC3)n2Cc2ccco2)cc1	-1.7	0.175	-13.3	-12.8*	-2	0.9	20.7*	247
O=C(Nc1ccc(Cl)c(Cl)c1)N1CCC(N2CCCCC2)CC1	-1.4	-0.148	3.0	-2.51*	-0.21	1	407	208
COC(=O)Cn1nnc(-c2cccc(OC)c2)n1	-0.3	-0.494	8.7	0.629	.	0.9	.	.
COc1cccc(C(c2nnnn2Cc2ccco2)N2CCN(c3cccc(C)c3C)CC2)c1OC (stereo not given)	-1.2	-0.307	3.9	-4.28*	-0.00787	1	639	202
Cc1ccc(OCC(=O)Nc2ccc(N3CCOCC3)cc2)cc1	-1.0	0.45	-6.0	-0.73	0.0698	1	.	.
CC(=O)Cc1nsc(NC(=O)c2ccc(COc3ccccc3)o2)n1	-0.6	-1.07	-2.4	-0.000789	0.101	1	.	.
COc1c(C)cc(Br)cc1C(=O)O	-0.8	0.484	.	-12.6*	-0.283	0.9	710	203
Cc1c(N(C(=O)Nc2ccccc2)C2=NCC(C)S2)c(=O)n(-c2ccccc2)n1C (stereo not given)	-0.6	0.663	1.1	-4.4*	0.0217	0.9	604	242
Cc1ccc(-c2cc(C(=O)NCc3ccc4c(c3)OCO4)[nH]n2)c(O)c1C	-1.4	0.364	-8.9	-1.56*	-0.0493	1	653	195
CN(C)c1nc(N)nc(-c2ccco2)n1	-1.2	-1.2	.	-0.168	1.29	0.9	.	.
Cc1ccc(S(=O)(=O)NC(CC(=O)NCc2ccco2)c2ccco2)cc1 (stereo not given)	0.1	-1.03	-5.0	-4.65*	-0.555	0.9	684	197
CCOc1ccc(C2=Nn3c(nnc3-c3ccccn3)SC2)cc1	-0.7	1.36	23.2	-3.15*	.	0.9	653	234
COC(=O)CSc1nnc([C@H](CC(C)C)NC(=O)OC(C)(C)C)o1	0.3	0.0594	-13.6	-0.306	0.376	0.9	.	.
O=C(NCc1ccc2c(c1)OCO2)c1nnc(Cc2ccc(Cl)cc2)o1	-0.7	-0.879	8.0	-0.074	-0.26	0.9	.	.
COc1ccc(N2CCN(C(=O)CNC(=O)Cn3c(C)cc4ccccc4c3=O)CC2)cc1	-0.4	-0.856	-1.7	-2.41*	-0.305	0.9	642	245
O=C(Cn1nc(-c2ccc(Cl)cc2)ccc1=O)NCC1CCCO1 (stereo not given)	0.7	0.577	6.5	-0.801*	-0.123	0.9	575	261
O=c1cc(CN2CCN(c3ccccc3)CC2)c2c(ccc3ccccc32)o1	-1.4	-0.724	-10.1	-1.06	0.627	0.9	.	.
O=C(CN1CCCC1)Nc1ccc(NC(=O)Nc2ccccc2Cl)cc1	-0.1	-0.246	-12.3	-1.73*	-0.828	1	580	277
O=C(NC1CS(=O)(=O)CC1NCc1ccco1)c1ccccc1 (stereo not given)	-0.4	0.44	0.5	-0.541	1.02	0.9	.	.
O=CN(Cc1ccco1)C1(C(=O)NC2CCCCC2)CCCCC1	0.5	-0.115	-8.7	0.182	0.699	0.9	.	.
SMILES	S1P3 agonist	M1 agonist	S1P1 ag-PAM	M1 antagonist	D1 allo mod	TNAP act DEA	M1 antag conf	mGluR4 antag
COc1ccc(/C=N/n2c(SC)nnc2-c2ccccc2)c(OC)c1OC	-0.7	1.34	-4.6	0.0348	0.377	0.9	.	.
CC(C)CC(NC(=O)C1CCC(C)CC1)C(=O)Nc1ccccn1 (stereo not given)	.	0.0145	.	-3.41*	.	1	518	188
COc1cc(OC)cc(C(=O)NCCN2CCOCC2)c1	-0.1	-0.716	-8.7	1.4	-1.13	0.9	.	.
COc1cc2c(cc1OC)C(C(=O)NCCN1CCOCC1)C1c3ccccc3CCN1C2=O (stereo not given)	-1.4	0.715	-15.3	-1.13	-0.146	0.9	.	.
Cc1cc(C(=O)OCC(=O)N(C)C2CCS(=O)(=O)C2)c(C)n1-c1ccccc1 (stereo not given)	-0.4	0.118	0.8	-2.7*	-0.625	1	544	227
CC(C)c1ccc(N2C(=O)[C@@H]3Cc4ccccc4CN3C2=O)cc1	-0.7	-0.806	18.2	-1.3*	0.486	1	667	257
Cc1sc2nc3ccc(N4CCCCC4)nn3c(=O)c2c1C	-0.3	2.96	-69.3	-2.33*	1.75	0.9	619	222
COc1ccc(C2C(C(=O)N3CCN(c4ccccc4)CC3)c3ccccc3C(=O)N2C)cc1OC (stereo not given)	.	0.534	.	-4.4*	-0.669	1	538	201
Cc1nc(C)c(C(=O)NCc2ccccc2Cl)o1	-0.2	0.79	12.0	-0.0287	-0.967	0.9	.	.
O=C(CSc1nnc(-c2cccs2)n1-c1ccccc1)N1CCc2ccccc21	-0.8	0.147	3.5	-3.01*	-0.175	1.1	457	205
CC(=O)Nc1ccc2nc(C3CCCCC3)[nH]c2c1	1.1	0.484	-14.7	0.23	-0.0211	1	.	.
O=c1c2c(nc3n1CCCCC3)-c1ccccc1CC21CCCC1	-0.5	-0.894	16.6	-8.22*	-0.185	0.9	314*	264
CCOc1ccc(NC(=O)CN(c2ccc(OC)cc2)S(C)(=O)=O)cc1	-0.8	-0.694	-0.9	-3.54*	-0.624	0.9	612	241

Compound activity from PubChem BioAssay.
